In ChEMBL document CHEMBL1134032, “Rational design, synthesis, and biological evaluation of rigid pyrrolidone analogues as potential inhibitors of prostate cancer cell growth” (Bioorg Med Chem Lett, 2001):

Legend:
[1] = biological target: T1, Protein kinase C epsilon type (Homo sapiens, UniProt Q02156); test: Inhibition of [3H]-phorbol 12,13-dibutyrate (PDBu) binding to human recombinant protein kinase C epsilon
T1 sequence (Q02156 whole entry): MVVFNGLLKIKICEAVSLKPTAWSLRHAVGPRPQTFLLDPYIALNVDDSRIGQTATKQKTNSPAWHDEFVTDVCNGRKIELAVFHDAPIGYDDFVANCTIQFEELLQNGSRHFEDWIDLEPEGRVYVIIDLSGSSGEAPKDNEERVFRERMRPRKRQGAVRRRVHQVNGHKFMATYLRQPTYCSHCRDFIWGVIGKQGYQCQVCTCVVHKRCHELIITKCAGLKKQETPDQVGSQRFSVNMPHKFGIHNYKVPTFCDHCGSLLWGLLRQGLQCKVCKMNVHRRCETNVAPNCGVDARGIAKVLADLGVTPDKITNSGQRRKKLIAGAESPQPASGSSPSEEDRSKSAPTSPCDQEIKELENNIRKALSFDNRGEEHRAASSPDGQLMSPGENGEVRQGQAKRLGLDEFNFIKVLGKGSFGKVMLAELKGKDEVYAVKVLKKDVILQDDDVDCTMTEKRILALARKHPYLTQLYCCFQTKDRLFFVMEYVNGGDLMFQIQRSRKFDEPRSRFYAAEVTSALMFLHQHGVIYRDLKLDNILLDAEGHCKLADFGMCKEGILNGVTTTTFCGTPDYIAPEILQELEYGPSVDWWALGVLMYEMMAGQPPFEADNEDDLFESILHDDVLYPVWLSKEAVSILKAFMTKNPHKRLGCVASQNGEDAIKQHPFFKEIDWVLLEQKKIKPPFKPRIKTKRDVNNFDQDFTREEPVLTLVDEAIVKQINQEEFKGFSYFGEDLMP
In short: (§1)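 Competitive displacement of [3H]PDBu binding from recombinant human PKC isozymes (alpha, beta, gamma, delta, epsilon), each tested separately. Affinity is reported as Ki in nM.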

[2] = biological target: Protein kinase C delta type (Homo sapiens, UniProt Q05655); test: Inhibition of [3H]-phorbol 12,13-dibutyrate (PDBu) binding to human recombinant protein kinase C delta; in short: as §1
Protein kinase C delta type, sequence (Q05655 whole entry): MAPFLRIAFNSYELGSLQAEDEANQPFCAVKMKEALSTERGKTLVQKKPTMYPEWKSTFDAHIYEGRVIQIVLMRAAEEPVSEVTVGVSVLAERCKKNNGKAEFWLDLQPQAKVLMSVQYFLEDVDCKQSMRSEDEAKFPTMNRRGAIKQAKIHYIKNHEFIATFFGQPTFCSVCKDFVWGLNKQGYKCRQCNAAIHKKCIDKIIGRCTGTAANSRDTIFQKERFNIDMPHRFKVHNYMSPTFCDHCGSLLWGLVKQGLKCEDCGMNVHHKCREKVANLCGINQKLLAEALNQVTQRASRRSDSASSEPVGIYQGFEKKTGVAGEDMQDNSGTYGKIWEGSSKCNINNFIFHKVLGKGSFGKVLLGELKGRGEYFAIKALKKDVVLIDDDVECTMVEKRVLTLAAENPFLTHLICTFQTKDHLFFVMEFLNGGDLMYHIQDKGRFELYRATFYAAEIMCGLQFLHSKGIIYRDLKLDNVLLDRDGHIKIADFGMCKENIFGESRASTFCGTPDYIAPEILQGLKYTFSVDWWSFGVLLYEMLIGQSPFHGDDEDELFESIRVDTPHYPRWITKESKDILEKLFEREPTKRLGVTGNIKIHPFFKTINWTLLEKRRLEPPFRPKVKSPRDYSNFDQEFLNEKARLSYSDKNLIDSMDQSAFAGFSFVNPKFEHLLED

[3] = biological target: Protein kinase C alpha type (Homo sapiens, UniProt P17252); test: Inhibition of [3H]-phorbol 12,13-dibutyrate (PDBu) binding to human recombinant protein kinase C alpha; in short: as §1
[4] = biological target: Protein kinase C gamma type (Homo sapiens, UniProt P05129); test: Inhibition of [3H]-phorbol 12,13-dibutyrate (PDBu) binding to human recombinant protein kinase C gamma; in short: as §1
[5] = biological target: Protein kinase C beta type (Homo sapiens, UniProt P05771); test: Inhibition of [3H]-phorbol 12,13-dibutyrate (PDBu) binding to human recombinant protein kinase C beta; in short: as §1
Protein kinase C beta type, sequence (P05771 whole entry): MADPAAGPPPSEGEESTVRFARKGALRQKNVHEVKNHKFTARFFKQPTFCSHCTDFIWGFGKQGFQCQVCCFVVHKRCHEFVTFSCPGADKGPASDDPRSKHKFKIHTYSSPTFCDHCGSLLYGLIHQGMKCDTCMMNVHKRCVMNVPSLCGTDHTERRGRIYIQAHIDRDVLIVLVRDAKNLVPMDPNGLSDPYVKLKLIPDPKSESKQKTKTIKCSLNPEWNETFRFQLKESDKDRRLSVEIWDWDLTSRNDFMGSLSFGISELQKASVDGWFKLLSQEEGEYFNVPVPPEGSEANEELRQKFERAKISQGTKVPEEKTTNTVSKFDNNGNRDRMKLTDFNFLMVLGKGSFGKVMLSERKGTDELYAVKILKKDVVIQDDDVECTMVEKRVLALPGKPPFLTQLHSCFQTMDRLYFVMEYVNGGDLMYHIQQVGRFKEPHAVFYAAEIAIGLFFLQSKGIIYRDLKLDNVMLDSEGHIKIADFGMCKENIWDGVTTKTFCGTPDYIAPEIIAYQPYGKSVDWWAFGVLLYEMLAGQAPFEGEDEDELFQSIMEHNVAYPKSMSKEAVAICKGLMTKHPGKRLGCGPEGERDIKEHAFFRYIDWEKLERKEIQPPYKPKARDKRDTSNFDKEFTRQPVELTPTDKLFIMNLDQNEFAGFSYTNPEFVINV

Compound | Ki [1] [nM] | Ki [2] [nM] | Ki [3] [nM] | Ki [4] [nM] | Ki [5] [nM]
CCCCCCCCC#Cc1ccc2c(c1)[C@](C)(C(C)C)[C@H]1C(=O)N[C@H](CO)[C@@H]21 | 469 | 1630 | 580 | 279 | 
CCCCCCCCC#Cc1ccc2c(c1)C[C@@H](CO)NC(=O)[C@H](C(C)C)N2C | 40 | 114 | 23 | 43 | 70
CCCCCCCCCCCCCC(=O)O[C@@H]1[C@@H](C)[C@@]2(O)[C@@H](C=C(CO)C[C@]3(O)C(=O)C(C)=C[C@@H]23)[C@@H]2C(C)(C)[C@]12OC(C)=O [PHORBOL MYRISTATE ACETATE] | 0.45 | 0.8 |  | 4.9 | 1.8
